The text below walks through data of ChEMBL document CHEMBL4406901, “Synthesis, 3D-structure and stability analyses of NRPa-308, a new promising anti-cancer agent” (Bioorg Med Chem Lett, 2019).

In series [1] the test system is MDA-MB-231. Briefly: Antiproliferative activity against human MDA-MB-231 cells expressing NRP1 assessed as cell viability measured after 48 hrs by MTT assay. The format is functional, cell-based. Particulars: MDA-MB-231, 48 h.
For series [2], the system named is MDA-MB-231. Description: Antiproliferative activity against human MDA-MB-231 cells expressing NRP1 assessed as cell viability measured after 72 hrs by MTT assay. In kind it is functional, cell-based. To be noted: MDA-MB-231, 72 h.
Series [3] concerns BT-549. Description: Antiproliferative activity against human BT549 cells expressing NRP1 assessed as cell viability measured after 48 hrs by MTT assay. In kind it is functional, cell-based. To be noted: BT-549, 48 h. (In general: Formazan colour is commonly taken as a measure of viable cells.)
For series [4], the system named is BT-549. Briefly: Antiproliferative activity against human BT549 cells expressing NRP1 assessed as cell viability measured after 72 hrs by MTT assay. To be noted: BT-549, 72 h. In kind it is functional, cell-based.
Series [5] in a line: Chemical stability of compound in DMSO/aqueous buffer at 1 mg at pH 0.9 to 8.4 incubated at 25 degree C and measured upto 16 days by HPLC analysis. In kind it is physicochemical. Particulars: read-out: Stability. In outline:
(§1)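 Compound held in aqueous buffers at pH 0.9, 7.4 and 8.4 at 25 °C or 37 °C for up to 16 days; the chromatographic profile was followed by HPLC.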

Series [6] is described as follows: Chemical stability of compound in DMSO/aqueous buffer at 1 mg at pH 0.9 to 8.4 incubated at 37 degree C and measured upto 16 days by HPLC analysis. The format is physicochemical. To be noted: read-out: Stability. In outline: as §1
A short description of series [7]: Retention time of compound in pH 0.91 at 1 mg incubated at 37 degree C by HPLC analysis. The format is physicochemical. In outline: as §1
Series [8] can be described thus: Retention time of compound in pH 7.4 at 1 mg incubated at 37 degree C by HPLC analysis. The format is physicochemical. In outline: as §1
The nature of series [9]: Retention time of compound at in pH 8.4 at 1 mg incubated at 37 degree C by HPLC analysis. The format is physicochemical. In outline:
as §1

Series [10] can be described thus: Retention time of compound at 1mg measured immediately by HPLC analysis. The format is physicochemical.
A short description of series [11]: Drug uptake in human MDA-MB-231 cells at 2 uM incubated at 37 degree C measured after 3 days by HPLC analysis. Particulars: mda-mb-231, 72 h. In kind it is ADME, cell-based. In a few lines:
(§2)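 MDA-MB-231 or BT-549 breast cancer cells were cultured with […] of compound for three days at 37 °C. Supernatant was analysed by HPLC. Cells were then washed and lysed with methanol, and the intracellular compound was measured by quantitative HPLC dosage, giving mol per sample.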

Series [12] can be described thus: Drug uptake in human BT549 cells at 2 uM incubated at 37 degree C measured after 3 days by HPLC analysis. The format is ADME, cell-based. Particulars: bt-549, 72 h. In a few lines:
as §2

The nature of series [13]: Retention time of compound in human MDA-MB-231 cell lysates at 2 uM incubated at 37 degree C measured after 3 days by HPLC analysis. The format is ADME, subcellular, Lysate. Particulars: mda-mb-231, 72 h. In outline: as §2
Series [14] in a line: Retention time of compound in human BT549 cell lysates at 2 uM incubated at 37 degree C measured after 3 days by HPLC analysis. Particulars: bt-549, 72 h. The format is ADME, subcellular, Lysate. In outline:
as §2

A short description of series [15]: Retention time of compound in human MDA-MB-231 cells at 2 uM incubated at 37 degree C measured after 3 days by HPLC analysis. The format is ADME, cell-based. To be noted: mda-mb-231, 72 h. In outline: as §2
Series [16] is described as follows: Retention time of compound in human BT549 cells at 2 uM incubated at 37 degree C measured after 3 days by HPLC analysis. In kind it is ADME, cell-based. To be noted: bt-549, 72 h. In a few lines:
as §2

In series [17] the test system is MDA-MB-231. Briefly: Antitumour activity against human MDA-MB-231 cells xenografted in nude mouse assessed as reduction in tumour growth at 50 mg/kg, po administered every 3 days for 20 days and measured 3 times a week by caliper method relative to control. Particulars: MDA-MB-231, po, read-out: TGI.

On to `CCOc1ccccc1NC(=O)c1ccc(C)c(S(=O)(=O)Nc2ccc(C)cc2)c1`, for which the IC50 was 4.9 µM in the series with MDA-MB-231 [1], 0.2 µM with MDA-MB-231 [2], 2.1 µM in the series with BT-549 [3] and 0.1 µM in the series with BT-549 [4]. Further, the remaining at 384 h in series [5] and in [6] was 100% each time. Besides, the Retention_time came to 4.058 min in series [7]; 4.067 min in series [8]; 4.05 min in [9]; 4.075 min in series [10]; 4.025 min in series [13]; 3.992 min in series [14]. For the same compound, the Retention_time turned out to be 4.492 min in series [15] and 4.05 min in series [16]. The Drug uptake in series [11] is 5.14 nmol; in series [12], 1.4 nmol. In addition, in the series on MDA-MB-231 [17], the inhibition in vivo at 50 mg/kg is > 60%.
On to `CCN(CC)CCNC(=O)c1c(C)[nH]c(/C=C2\C(=O)Nc3ccc(F)cc32)c1C` [SUNITINIB], for which the IC50 with MDA-MB-231 [1] worked out at 2.6 µM; in the series with MDA-MB-231 [2], 3.7 µM; with BT-549 [3] it was 2.2 µM; in the series with BT-549 [4] it was 3.5 µM.

By IC50 is commonly meant the midpoint of a concentration-inhibition curve.
